Experimental data taken from ChEMBL document CHEMBL1128557, “Synthesis, antitumor activity, and chemical properties of silaplatin and related platinum (II) and platinum (IV) complexes derived from beta-silyl amines” (J Med Chem, 1995).

Legend:
Tumor Cell line [1] = experiment: Evaluated in vitro for the log10 molecular concentration that caused 50 % inhibition of tumor growth of 60 human tumor cell lines; type: functional, cell-based
How it was run: (§1)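 Cells preincubated 24 h, then exposed to the agent at five 10-fold dilutions (0.01–100 μM for the platinum complexes) for 48 h. Cells fixed in situ and stained; solubilized stain read spectrophotometrically. Panel of leukemia, non-small-cell lung, ovarian and renal lines. Log GI50 or TGI taken per cell line in one experiment, then averaged across lines.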

Tumor Cell line [2] = experiment: Evaluated in vitro for the log10 molecular concentration that caused […] tumor growth of 60 human tumor cell lines.; type: functional, cell-based; how it was run: as §1
Tumor Cell line [3] = experiment: The compound was evaluated in vitro for the log10 molecular concentration that caused 50 % of 60 human tumor cell line kills; type: ADME, cell-based
How it was run: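 Human tumor cell lines (leukemia, non-small-cell lung, ovarian, renal) were preincubated 24 h. Platinum complexes were then added as five 10-fold dilutions, 0.01–100 μM, for 48 h, followed by in situ fixation and staining, with solubilized stain read spectrophotometrically. Log LC50 (50% cell kill) was averaged across cell lines within one experiment.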

Substance | GI50 (Tumor Cell line [1]) | TGI (Tumor Cell line [2]) | Log LC50 (Tumor Cell line [3])
CARBOPLATIN | 107 µM | 214 µM | 
[Bis(aminomethyl)diethylsilane]tetrachloroplatinum(IV) [listing 1 of 2 here] |  |  | > -4.02
CISPLATIN | 4.47 µM | 33.9 µM | 
[Bis(aminomethyl)ethylmethylsilane]tetrachloroplatinum(IV) |  |  | > -4.02
[Bis(aminomethyl)diethylsilane]tetrachloroplatinum(IV) [listing 2 of 2 here] | 3.02 µM | 46.8 µM | 
